We go through five molecules from ChEMBL document CHEMBL4251685, “Microthecaline A, a Quinoline Serrulatane Alkaloid from the Roots of the Australian Desert Plant Eremophila microtheca” (J Nat Prod, 2018).

In general, IC50 refers to the concentration that gives 50% inhibition. Low values mean higher potency, high ones lower potency.

The subject of series [1] is Plasmodium falciparum. Kind of series: Antimalarial activity against chloroquine-resistant Plasmodium falciparum Dd2 after 72 hrs by DAPI staining based fluorescence assay. It is filed as functional, organism-based. The conditions noted are these: Dd2, 72 h.
Series [2] in a line: Selectivity index, ratio of IC50 for HEK293 cells to IC50 for chloroquine-resistant Plasmodium falciparum Dd2. The class given is toxicity. As to conditions: human; read-out: Ratio IC50.
A short description of series [3]: Selectivity index, ratio of IC50 for HEK293 cells to IC50 for chloroquine-sensitive Plasmodium falciparum 3D7. It is filed as toxicity. As to conditions: human; read-out: Ratio IC50.
Another series has as its system HEK293. Kind of series: Cytotoxicity against HEK293 cells assessed as inhibition of cell growth at 10 uM after 72 hrs by alamar blue assay. The class given is cell-based. As to conditions: human, hek293, 72 h. On the technique in general: Alamar Blue is a resazurin reagent that responds to reducing activity.
The nature of series [4]: Cytotoxicity against HEK293 cells assessed as inhibition of cell growth at 80 uM after 72 hrs by alamar blue assay relative to control. The conditions noted are these: human, read-out: GI. It is filed as cell-based. In short, it runs like this: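 HEK293 human embryonic kidney cells; the reported value is the average percent inhibition measured at 80 μM.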
For series [5], the system named is Plasmodium falciparum. Kind of series: Antimalarial activity against chloroquine-sensitive Plasmodium falciparum 3D7 after 72 hrs by DAPI staining based fluorescence assay. The class given is functional, organism-based. The conditions noted are these: 3D7, 72 h.
Series [6] deals with Plasmodium falciparum. Nature of the series: Antimalarial activity against chloroquine-resistant Plasmodium falciparum Dd2 at 10 uM after 72 hrs by DAPI staining based fluorescence assay. It is filed as functional, organism-based.
The test system of series [7] is Plasmodium falciparum. Nature of the series: Antimalarial activity against chloroquine-sensitive Plasmodium falciparum 3D7 at 10 uM after 72 hrs by DAPI staining based fluorescence assay. The class given is functional, organism-based.

The source made the active and inactive calls. No cut-off for these calls is given here.

`C[C@H]1[C@H](OC(=O)CCC(=O)O)O[C@@H]2O[C@@]3(C)CC[C@H]4[C@H](C)CC[C@@H]1[C@@]24OO3` [ARTESUNATE] had an IC50 in the series with Plasmodium falciparum [1] of 0.001 µM. In addition, the selectivity ratio came to 10000 in series [2] and 11600 in series [3].

On to `CCN(CC)CCCC(C)Nc1ccnc2cc(Cl)ccc12` (stereo not drawn) [CHLOROQUINE], for which, in the series on HEK293, the “growth inhibition (GI)” value was “Not Active”.

As to `CC(C)=CCCc1cnc2c(C)cc(O)c3c2c1CC[C@H]3C`, the IC50 in the series with Plasmodium falciparum [1] was 17.2 µM; with Plasmodium falciparum [5], 7.7 µM. The selectivity ratio in series [2] is 2.3; in series [3] it was 5.2. The inhibition at 72 h, 80 µM in series [4] is 62%.

Take `COc1cc(C)c2ncc(CCC=C(C)C)c3c2c1[C@H](C)CC3`: the result with Plasmodium falciparum [6] and with Plasmodium falciparum [7] was inactive.

With `COc1ccc(C[C@H](N)C(=O)N[C@H]2[C@@H](O)[C@H](n3cnc4c(N(C)C)ncnc43)O[C@@H]2CO)cc1` [PUROMYCIN], the selectivity ratio in series [2] was 10.5; in series [3], 9.
